Calls of active or inactive are those of the source. No cut-off for these calls is given here.
Experiments:
[1] = target: T1, Isocitrate dehydrogenase [NADP] cytoplasmic (Homo sapiens, UniProt O75874, R132H); assay: Inhibition of human C-terminal His8-tagged IDH1-R132H mutant expressed in Escherichia coli Rosetta assessed as inhibition of ketoreductase activity by measuring NADPH consumption preincubated for 60 mins followed by addition of alpha-KG as substrate measured after 50 mins in presence of NADPH and Mg2+ by resazurin based diaphorase-coupled fluorescence assay
Outline: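 IDH1-R132H–Mg2+ ketoreductase assay reading NADPH consumption through a diaphorase-coupled fluorescence reaction. Buffer contained 0.01% Tween 20 against aggregation. Primary screen at 15 μM in duplicate, with positives set at ≥60% inhibition in both replicates. Retests were in 8-point dose.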
Target sequence in this assay (O75874 2-414 R132H limits assumed): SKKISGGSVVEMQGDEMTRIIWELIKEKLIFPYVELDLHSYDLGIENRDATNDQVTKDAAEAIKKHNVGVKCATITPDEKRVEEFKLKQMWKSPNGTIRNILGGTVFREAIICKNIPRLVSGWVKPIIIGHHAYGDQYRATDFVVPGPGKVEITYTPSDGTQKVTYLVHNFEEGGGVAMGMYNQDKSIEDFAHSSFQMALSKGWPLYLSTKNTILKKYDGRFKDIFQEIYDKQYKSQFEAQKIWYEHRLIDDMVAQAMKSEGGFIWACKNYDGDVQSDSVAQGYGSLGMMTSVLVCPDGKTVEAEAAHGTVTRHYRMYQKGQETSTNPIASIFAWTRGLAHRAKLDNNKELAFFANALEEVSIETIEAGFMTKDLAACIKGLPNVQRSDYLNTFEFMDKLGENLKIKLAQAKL

[2] = target: T1, Isocitrate dehydrogenase [NADP] cytoplasmic; assay: (§1) Inhibition of IDH1-R132H mutant (unknown origin) expressed in human HA1EM cells assessed as suppression of R-2HG secretion measured after 72 hrs by LC-MS/MS analysis; type: cell-based
Outline: (§2)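 HA1E-M cells (HEK-293 derivative) engineered to overexpress IDH1-R132H and release R-2HG into growth media. Compound treatment for 72 h, then R-2HG in conditioned media measured by LC-MS. Values normalized to DMSO-treated controls; EC50 from three independent experiments, each run in triplicate.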
Target sequence in this assay (O75874 whole entry R132H): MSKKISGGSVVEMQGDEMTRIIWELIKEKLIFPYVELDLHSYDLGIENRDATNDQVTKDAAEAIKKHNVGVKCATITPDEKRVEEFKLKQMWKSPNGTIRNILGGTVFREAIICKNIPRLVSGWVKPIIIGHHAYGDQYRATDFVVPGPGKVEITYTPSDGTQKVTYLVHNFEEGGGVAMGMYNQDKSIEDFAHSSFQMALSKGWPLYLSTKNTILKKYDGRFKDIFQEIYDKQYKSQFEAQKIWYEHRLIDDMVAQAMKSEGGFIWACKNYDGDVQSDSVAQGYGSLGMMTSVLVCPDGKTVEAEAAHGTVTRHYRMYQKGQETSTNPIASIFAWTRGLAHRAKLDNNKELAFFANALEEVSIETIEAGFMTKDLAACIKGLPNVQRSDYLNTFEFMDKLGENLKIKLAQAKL

[3] = tested on: Isocitrate dehydrogenase [NADP] cytoplasmic (Homo sapiens), O75874 [R132H]; assay: as §1; type: cell-based; outline: as §2
Sequence of Isocitrate dehydrogenase [NADP] cytoplasmic (Homo sapiens), O75874 [R132H] (O75874 whole entry R132H): as above

[4] = tested on: Isocitrate dehydrogenase [NADP] cytoplasmic (Homo sapiens), O75874 [R132H]; assay: Inhibition of human C-terminal His8-tagged IDH1-R132H mutant expressed in Escherichia coli Rosetta assessed as inhibition of ketoreductase activity by measuring NADPH consumption preincubated for 10 mins followed by addition of NADPH and alpha-KG as substrate by fluorescence method
Outline: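 Purified IDH1-R132H incubated with α-KG and NADPH; direct kinetic read of falling NADPH fluorescence, run in dose. Enzyme concentration kept below that of the screening assays so inhibitor stays far above enzyme. IC50 values are geometric means of at least three independent experiments.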

SMILES	IC50 [1] [nM]	further results
C[C@@H]1CN([C@@H](C)CO)S(=O)(=O)c2ccc(C#Cc3cccc(F)c3)cc2O[C@H]1CN(C)C(=O)NC1CC1	1000	
C[C@@H]1CN([C@@H](C)CO)S(=O)(=O)c2ccc(C#Cc3cccc(F)c3)cc2O[C@H]1CN(C)C(=O)C1CCCCC1	440	
C[C@@H]1CN([C@@H](C)CO)S(=O)(=O)c2ccc(-c3cccnc3)cc2O[C@H]1CN(C)C(=O)NC1CCCCC1	6400	
C[C@@H]1CN([C@H](C)CO)S(=O)(=O)c2ccc(C#Cc3cccc(F)c3)cc2O[C@@H]1CN(C)C(=O)NC1CCCCC1	5300	
C[C@@H]1CN([C@@H](C)CO)S(=O)(=O)c2ccc(/C=C/c3ccccc3)cc2O[C@H]1CN(C)C(=O)NC1CCCCC1	190	
C[C@@H]1CN([C@@H](C)CO)S(=O)(=O)c2ccc(C#Cc3cccc(F)c3)cc2O[C@H]1CN(C)C(=O)CC1CCCCC1	360	
C[C@H]1CN([C@@H](C)CO)S(=O)(=O)c2ccc(C#Cc3cccc(F)c3)cc2O[C@H]1CN(C)C(=O)NC1CCCCC1	6300	
C[C@@H]1CN([C@@H](C)CO)S(=O)(=O)c2ccc(C#Cc3cccc(F)c3)cc2O[C@H]1CN(C)C(=O)NCC1CCCCC1	160	
C[C@H]1CN([C@@H](C)CO)S(=O)(=O)c2ccc(C#Cc3cccc(F)c3)cc2O[C@@H]1CN(C)C(=O)NC1CCCCC1	1000	
CCCNC(=O)N(C)C[C@@H]1Oc2cc(C#Cc3cccc(F)c3)ccc2S(=O)(=O)N([C@@H](C)CO)C[C@H]1C	550	
C[C@@H]1CN([C@@H](C)CO)S(=O)(=O)c2ccc(C#Cc3cccc(F)c3)cc2O[C@H]1CN(C)CCC1CCNCC1	7400	
C[C@@H]1CN([C@@H](C)CO)S(=O)(=O)c2ccc(C#CC3CCCCC3)cc2O[C@H]1CN(C)C(=O)NC1CCCCC1	90	
C[C@@H]1CN([C@H](C)CO)S(=O)(=O)c2ccc(C#Cc3cccc(F)c3)cc2O[C@H]1CN(C)C(=O)NC1CCCCC1	600	
C[C@@H]1CN([C@@H](C)CO)S(=O)(=O)c2ccc(C#Cc3cccnc3)cc2O[C@H]1CN(C)C(=O)NC1CCCCC1	140	
C[C@@H]1CN([C@@H](C)CO)S(=O)(=O)c2ccc(C#Cc3ccc(F)cc3)cc2O[C@H]1CN(C)C(=O)NC1CCCCC1	37	
C[C@@H]1CN([C@@H](C)CO)S(=O)(=O)c2ccc(C#Cc3cncn3C)cc2O[C@H]1CN(C)C(=O)NC1CCCCC1	1600	
COc1ccc(C#Cc2ccc3c(c2)O[C@@H](CN(C)C(=O)NC2CCCCC2)[C@H](C)CN([C@@H](C)CO)S3(=O)=O)cc1	91	
C[C@@H]1CN([C@@H](C)CO)S(=O)(=O)c2ccc(C#Cc3cccnc3)cc2O[C@H]1CCC(=O)NC1CCCCC1	9100	
C[C@@H]1CN([C@@H](C)CO)S(=O)(=O)c2ccc(C#Cc3cccc(F)c3)cc2O[C@H]1CN(C)C(=O)c1ccno1	19000	
C[C@@H]1CN([C@@H](C)CO)S(=O)(=O)c2ccc(C#Cc3cccc(F)c3)cc2O[C@H]1CN(C)C(=O)C1CCOCC1	7900	
C[C@@H]1CN([C@@H](C)CO)S(=O)(=O)c2ccc(C#C[Si](C)(C)C)cc2O[C@H]1CN(C)C(=O)NC1CCCCC1	140	
C#Cc1ccc2c(c1)O[C@@H](CN(C)C(=O)NC1CCCCC1)[C@H](C)CN([C@@H](C)CO)S2(=O)=O	7700	

SMILES	IC50 [1] [nM]	further results
C[C@@H]1CN([C@@H](C)CO)S(=O)(=O)c2ccc(C#Cc3cccc(F)c3)cc2O[C@H]1CN(C)C(=O)NC1CCCC1	80	
Cc1noc(C)c1NC(=O)N(C)C[C@@H]1Oc2cc(C#Cc3cccc(F)c3)ccc2S(=O)(=O)N([C@@H](C)CO)C[C@H]1C	11000	
C[C@@H]1CN([C@@H](C)CO)S(=O)(=O)c2ccc(C#Cc3ccc(Cl)cc3)cc2O[C@H]1CN(C)C(=O)NC1CCCCC1	56	
C[C@@H]1CN([C@@H](C)CO)S(=O)(=O)c2ccc(C#Cc3cccc(F)c3)cc2O[C@H]1CN(C)C(=O)Nc1ccccc1	3100	
C[C@@H]1CN([C@@H](C)CO)S(=O)(=O)c2ccc(C#Cc3cccc(F)c3)cc2O[C@@H]1CN(C)C(=O)NC1CCCCC1	3900	
C[C@@H]1CN([C@@H](C)CO)S(=O)(=O)c2ccc(C#Cc3ccc(F)c(F)c3)cc2O[C@H]1CN(C)C(=O)NC1CCCCC1	28	
CCNC(=O)N(C)C[C@@H]1Oc2cc(C#Cc3cccc(F)c3)ccc2S(=O)(=O)N([C@@H](C)CO)C[C@H]1C	1400	
Cc1ccccc1C(C(=O)NC1CCCCC1)N(C(=O)Cn1ccnc1C)c1cccc(F)c1 (stereo not given)		EC50 [2]: 60 nM; inhibition [3]: Dose-dependent effect; inhibition [4]: Active
C[C@@H]1CN([C@@H](C)CO)S(=O)(=O)c2ccc(C#Cc3cccc(F)c3)cc2O[C@H]1CN(C)C(=O)N(C)C1CCCCC1	5700	
C[C@@H]1CN([C@@H](C)CO)S(=O)(=O)c2ccc(C#CBr)cc2O[C@H]1CN(C)C(=O)NC1CCCCC1	> 20000	
COc1ccc(OC[C@H](C)N2C[C@@H](C)[C@H](CN(C)C(=O)NC3CCCCC3)Oc3cc(C#Cc4cccnc4)ccc3S2(=O)=O)cc1	96	
C[C@@H]1CN([C@@H](C)CO)S(=O)(=O)c2ccc(C#Cc3ccccc3F)cc2O[C@H]1CN(C)C(=O)NC1CCCCC1	91	
C[C@H](CO)N1C[C@H](C)[C@@H](CN(C)C(=O)NC2CCCCC2)Oc2cc(C#Cc3cccc(F)c3)ccc2S1(=O)=O	1700	
C[C@@H]1CN([C@@H](C)CO)S(=O)(=O)c2ccc(C#Cc3cccnc3)cc2O[C@H]1CN(C)C(=S)NC1CCCCC1	160	
C[C@H](CO)N1C[C@H](C)[C@H](CN(C)C(=O)NC2CCCCC2)Oc2cc(C#Cc3cccc(F)c3)ccc2S1(=O)=O	> 20000	
C[C@@H]1CN([C@@H](C)CO)S(=O)(=O)c2ccc(C#Cc3cccc(Cl)c3)cc2O[C@H]1CN(C)C(=O)NC1CCCCC1	60	
C[C@@H]1CN([C@@H](C)CO)S(=O)(=O)c2ccc(C#Cc3ccccc3)cc2O[C@H]1CN(C)C(=O)NC1CCCCC1	75	
C[C@@H]1CN([C@@H](C)CO)S(=O)(=O)c2ccc(C#Cc3cncnc3)cc2O[C@H]1CN(C)C(=O)NC1CCCCC1	320	
C[C@@H]1CN([C@@H](C)CO)S(=O)(=O)c2ccc(C#Cc3cccc(F)c3)cc2O[C@H]1CN(C)C(=O)OC(C)(C)C	1600	
C[C@@H]1CN([C@@H](C)CO)S(=O)(=O)c2ccc(C#Cc3ccc(F)cn3)cc2O[C@H]1CN(C)C(=O)NC1CCCCC1	260	
C[C@@H]1CN([C@@H](C)CN(C)C)S(=O)(=O)c2ccc(C#Cc3ccc(F)cc3)cc2O[C@H]1CN(C)C(=O)NC1CCCCC1	32	

— ChEMBL document CHEMBL3862029, “Discovery of 8-Membered Ring Sulfonamides as Inhibitors of Oncogenic Mutant Isocitrate Dehydrogenase 1” (ACS Med Chem Lett, 2016)
